From ChEMBL document CHEMBL1152893, “Synthesis and in vitro trichomonicidal, giardicidal and amebicidal activity of N-acetamide(sulfonamide)-2-methyl-4-nitro-1H-imidazoles” (Eur J Med Chem, 2009)
pIC50: −log10 of the molar value.

Test system: Trichomonas vaginalis
Assay: Antiparasitic activity against Trichomonas vaginalis GT3 trophozoites after 48 hrs by […]
Assay type: functional, organism-based
Details: GT3, 48 h
In short: (§1)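 Axenic trophozoites grown in modified TYI-S-33 with 10% calf serum and bovine bile; exposed 48 h at 37 °C to increasing compound concentrations, DMSO as negative control. Then washed, subcultured 48 h in fresh drug-free medium and counted. IC50 by Probit analysis; triplicate, repeated at least twice.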

| SMILES | pIC50 |
| --- | --- |
| Cc1nc([N+](=O)[O-])cn1CC(=O)Nc1ccccc1 | 4.61 |
| Cc1nc([N+](=O)[O-])cn1CC(=O)Nc1ccc(F)cc1 | 5.25 |
| Cc1nc([N+](=O)[O-])cn1CC(=O)Nc1ccc([N+](=O)[O-])cc1 | 5.18 |
| Cc1nc([N+](=O)[O-])cn1CC(=O)Nc1cccc(C(F)(F)F)c1 | 4.17 |
| Cc1nc([N+](=O)[O-])cn1CC(=O)NCc1ccccc1 | 5.10 |
| O=C(Cn1ccnc1[N+](=O)[O-])NCc1ccccc1 [BENZNIDAZOLE] | 4.73 |
| Cc1nc([N+](=O)[O-])cn1S(=O)(=O)c1ccc([N+](=O)[O-])cc1 | 5.53 |
| CC(=O)Nc1ccc(S(=O)(=O)n2cc([N+](=O)[O-])nc2C)cc1 | 5.06 |
| Cc1nc([N+](=O)[O-])cn1CC(=O)Nc1c(Cl)cccc1Cl | 4.43 |

Test system: Entamoeba histolytica
Assay: Ratio of 2-methyl-4(5)-nitroimidazole IC50 to compound IC50 for Entamoeba histolytica HM-1:IMSS trophozoites
Assay type: functional
Details: not given

| SMILES | Ratio IC50 |
| --- | --- |
| Cc1nc([N+](=O)[O-])cn1CC(=O)NCc1ccccc1 | 2 |
| CC(=O)Nc1ccc(S(=O)(=O)n2cc([N+](=O)[O-])nc2C)cc1 | 2 |

Test system: not listed separately
Assay: Selectivity index, ratio of CC50 for MDCK cells to IC50 for Entamoeba histolytica HM-1:IMSS trophozoites
Assay type: functional
Details: not given

| SMILES | Ratio CC50/IC50 |
| --- | --- |
| Cc1nc([N+](=O)[O-])cn1CC(=O)Nc1ccccc1 | 43 |
| Cc1nc([N+](=O)[O-])cn1CC(=O)Nc1ccc(F)cc1 | 74 |
| Cc1nc([N+](=O)[O-])cn1CC(=O)Nc1ccc([N+](=O)[O-])cc1 | 52 |
| Cc1nc([N+](=O)[O-])cn1CC(=O)Nc1cccc(C(F)(F)F)c1 | 15 |
| Cc1nc([N+](=O)[O-])cn1CC(=O)NCc1ccccc1 | 20 |
| Cc1nc([N+](=O)[O-])cn1S(=O)(=O)c1ccc([N+](=O)[O-])cc1 | 84 |
| CC(=O)Nc1ccc(S(=O)(=O)n2cc([N+](=O)[O-])nc2C)cc1 | 265 |
| Cc1nc([N+](=O)[O-])cn1CC(=O)Nc1c(Cl)cccc1Cl | 16 |

Test system: not listed separately
Assay: Selectivity index, ratio of CC50 for MDCK cells to IC50 for Trichomonas vaginalis GT3 trophozoites
Assay type: functional
Details: not given

| SMILES | Ratio CC50/IC50 |
| --- | --- |
| Cc1nc([N+](=O)[O-])cn1CC(=O)Nc1ccccc1 | 46 |
| Cc1nc([N+](=O)[O-])cn1CC(=O)Nc1ccc(F)cc1 | 148 |
| Cc1nc([N+](=O)[O-])cn1CC(=O)Nc1ccc([N+](=O)[O-])cc1 | 120 |
| Cc1nc([N+](=O)[O-])cn1CC(=O)Nc1cccc(C(F)(F)F)c1 | 6 |
| Cc1nc([N+](=O)[O-])cn1CC(=O)NCc1ccccc1 | 10 |
| Cc1nc([N+](=O)[O-])cn1S(=O)(=O)c1ccc([N+](=O)[O-])cc1 | 209 |
| CC(=O)Nc1ccc(S(=O)(=O)n2cc([N+](=O)[O-])nc2C)cc1 | 118 |
| Cc1nc([N+](=O)[O-])cn1CC(=O)Nc1c(Cl)cccc1Cl | 11 |

Test system: Trichomonas vaginalis
Assay: Ratio of Benznidazole IC50 to compound IC50 for Trichomonas vaginalis GT3 trophozoites
Assay type: functional
Details: not given

| SMILES | Ratio IC50 |
| --- | --- |
| Cc1nc([N+](=O)[O-])cn1CC(=O)Nc1ccc(F)cc1 | 3 |
| Cc1nc([N+](=O)[O-])cn1CC(=O)NCc1ccccc1 | 2 |
| Cc1nc([N+](=O)[O-])cn1S(=O)(=O)c1ccc([N+](=O)[O-])cc1 | 6 |

Test system: Giardia intestinalis
Assay: Antiparasitic activity against Giardia intestinalis IMSS:0696 trophozoites after 48 hrs by […]
Assay type: functional, organism-based
Details: Giardia duodenalis, IMSS:0696, 48 h
In short: as §1

| SMILES | pIC50 |
| --- | --- |
| Cc1nc([N+](=O)[O-])cn1CC(=O)Nc1ccccc1 | 4.31 |
| Cc1nc([N+](=O)[O-])cn1CC(=O)Nc1ccc(F)cc1 | 4.68 |
| Cc1nc([N+](=O)[O-])cn1CC(=O)Nc1ccc([N+](=O)[O-])cc1 | 4.81 |
| Cc1nc([N+](=O)[O-])cn1CC(=O)Nc1cccc(C(F)(F)F)c1 | 4.42 |
| Cc1nc([N+](=O)[O-])cn1CC(=O)NCc1ccccc1 | 4.75 |
| O=C(Cn1ccnc1[N+](=O)[O-])NCc1ccccc1 [BENZNIDAZOLE] | 4.65 |
| Cc1nc([N+](=O)[O-])cn1S(=O)(=O)c1ccc([N+](=O)[O-])cc1 | 5.12 |
| CC(=O)Nc1ccc(S(=O)(=O)n2cc([N+](=O)[O-])nc2C)cc1 | 4.70 |
| Cc1nc([N+](=O)[O-])cn1CC(=O)Nc1c(Cl)cccc1Cl | 4.66 |

Test system: not listed separately
Assay: Cytotoxicity against MDCK cells after 72 hrs by MTT assay
Assay type: cell-based, Canis lupus familiaris
Details: dog
In short: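 MDCK cells in DMEM with 10% FBS and penicillin/streptomycin, 37 °C, 5% CO2. 1.5×10⁴ cells/well seeded; above 80% confluence, medium replaced and compounds added from 6.25 upward, DMSO final 0.05%. After 72 h, MTT added for 4 h at 37 °C. Formazan dissolved in acidified isopropanol (0.4 N HCl), OD 540 nm; untreated cells as negative control; CC50 calculated.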

| SMILES | CC50 at 72 h [µM] |
| --- | --- |
| Cc1nc([N+](=O)[O-])cn1CC(=O)Nc1ccccc1 | 1140 |
| Cc1nc([N+](=O)[O-])cn1CC(=O)Nc1ccc(F)cc1 | 828 |
| Cc1nc([N+](=O)[O-])cn1CC(=O)Nc1ccc([N+](=O)[O-])cc1 | 798 |
| Cc1nc([N+](=O)[O-])cn1CC(=O)Nc1cccc(C(F)(F)F)c1 | 435 |
| Cc1nc([N+](=O)[O-])cn1CC(=O)NCc1ccccc1 | 77.5 |
| Cc1nc([N+](=O)[O-])cn1S(=O)(=O)c1ccc([N+](=O)[O-])cc1 | 611 |
| CC(=O)Nc1ccc(S(=O)(=O)n2cc([N+](=O)[O-])nc2C)cc1 | 1030 |
| Cc1nc([N+](=O)[O-])cn1CC(=O)Nc1c(Cl)cccc1Cl | 396 |

Test system: Giardia intestinalis
Assay: Ratio of 2-methyl-4(5)-nitroimidazole IC50 to compound IC50 for Giardia intestinalis IMSS:0696 trophozoites
Assay type: functional, Giardia duodenalis
Details: not given

| SMILES | Ratio IC50 |
| --- | --- |
| Cc1nc([N+](=O)[O-])cn1S(=O)(=O)c1ccc([N+](=O)[O-])cc1 | 2 |

Test system: Giardia intestinalis
Assay: Ratio of Benznidazole IC50 to compound IC50 for Giardia intestinalis IMSS:0696 trophozoites
Assay type: functional, Giardia duodenalis
Details: not given

| SMILES | Ratio IC50 |
| --- | --- |
| Cc1nc([N+](=O)[O-])cn1S(=O)(=O)c1ccc([N+](=O)[O-])cc1 | 2 |

Test system: Entamoeba histolytica
Assay: Amebicidal activity against Entamoeba histolytica HM-1:IMSS trophozoites after 48 hrs by […]
Assay type: functional, organism-based
Details: not given
In short: as §1

| SMILES | pIC50 |
| --- | --- |
| Cc1nc([N+](=O)[O-])cn1CC(=O)Nc1ccccc1 | 4.58 |
| Cc1nc([N+](=O)[O-])cn1CC(=O)Nc1ccc(F)cc1 | 4.95 |
| Cc1nc([N+](=O)[O-])cn1CC(=O)Nc1ccc([N+](=O)[O-])cc1 | 4.81 |
| Cc1nc([N+](=O)[O-])cn1CC(=O)Nc1cccc(C(F)(F)F)c1 | 4.54 |
| Cc1nc([N+](=O)[O-])cn1CC(=O)NCc1ccccc1 | 5.40 |
| O=C(Cn1ccnc1[N+](=O)[O-])NCc1ccccc1 [BENZNIDAZOLE] | 5.37 |
| Cc1nc([N+](=O)[O-])cn1S(=O)(=O)c1ccc([N+](=O)[O-])cc1 | 5.14 |
| CC(=O)Nc1ccc(S(=O)(=O)n2cc([N+](=O)[O-])nc2C)cc1 | 5.41 |
| Cc1nc([N+](=O)[O-])cn1CC(=O)Nc1c(Cl)cccc1Cl | 4.60 |

Test system: not listed separately
Assay: Selectivity index, ratio of CC50 for MDCK cells to IC50 for Giardia intestinalis IMSS:0696 trophozoites
Assay type: functional
Details: not given

| SMILES | Ratio CC50/IC50 |
| --- | --- |
| Cc1nc([N+](=O)[O-])cn1CC(=O)Nc1ccccc1 | 23 |
| Cc1nc([N+](=O)[O-])cn1CC(=O)Nc1ccc(F)cc1 | 39 |
| Cc1nc([N+](=O)[O-])cn1CC(=O)Nc1ccc([N+](=O)[O-])cc1 | 52 |
| Cc1nc([N+](=O)[O-])cn1CC(=O)Nc1cccc(C(F)(F)F)c1 | 12 |
| Cc1nc([N+](=O)[O-])cn1CC(=O)NCc1ccccc1 | 4 |
| Cc1nc([N+](=O)[O-])cn1S(=O)(=O)c1ccc([N+](=O)[O-])cc1 | 82 |
| CC(=O)Nc1ccc(S(=O)(=O)n2cc([N+](=O)[O-])nc2C)cc1 | 51 |
| Cc1nc([N+](=O)[O-])cn1CC(=O)Nc1c(Cl)cccc1Cl | 18 |

Test system: Trichomonas vaginalis
Assay: Ratio of 2-methyl-4(5)-nitroimidazole IC50 to compound IC50 for Trichomonas vaginalis GT3 trophozoites
Assay type: functional
Details: not given

| SMILES | Ratio IC50 |
| --- | --- |
| Cc1nc([N+](=O)[O-])cn1CC(=O)Nc1ccc(F)cc1 | 6 |
| Cc1nc([N+](=O)[O-])cn1CC(=O)NCc1ccccc1 | 5 |
| Cc1nc([N+](=O)[O-])cn1S(=O)(=O)c1ccc([N+](=O)[O-])cc1 | 14 |
